Starred links: 1 amine or outer side, 2 acyl side, 3 side chain; linkers in the order of their positions; H or OH if unused. Non-standard residues stand in square brackets, D forms with d. Residues, ends and D or L forms follow the SMILES beside them. *: point of attachment. X1 = NP(=O)(OCc1c(F)c(F)c(N*)c(F)c1F)N(CCCl)CCCl; X3 = NP(=O)(OCc1c(F)cc(N*)cc1F)N(CCCl)CCCl; X2 = NP(=O)(OCc1ccc(N*)c(F)c1)N(CCCl)CCCl; X5 = NP(=O)(OCc1ccc(N*)cc1F)N(CCCl)CCCl; X4 = NP(=O)(OCc1ccc(N*)cc1)N(CCCl)CCCl; Glutaryl = O=C(CCCC(=O)[*:2])[*:1]; Hyp = O=C(O)[C@@H]1C[C@@H](O)CN1; Chg = N[C@H](C(=O)O)C1CCCCC1
Assays:
[1] = biological target: T1, Prostate-specific antigen (Homo sapiens, UniProt P07288); assay: Prodrug activation assessed as prostate specific antigen (unknown origin)-mediated drug metabolism in Tris/HCl buffer pH 8 at 0.16 mM by HPLC analysis; type: ADME; conditions: pH 8, 160 µM, TDE = time-dependent effect
T1 sequence (P07288 whole entry): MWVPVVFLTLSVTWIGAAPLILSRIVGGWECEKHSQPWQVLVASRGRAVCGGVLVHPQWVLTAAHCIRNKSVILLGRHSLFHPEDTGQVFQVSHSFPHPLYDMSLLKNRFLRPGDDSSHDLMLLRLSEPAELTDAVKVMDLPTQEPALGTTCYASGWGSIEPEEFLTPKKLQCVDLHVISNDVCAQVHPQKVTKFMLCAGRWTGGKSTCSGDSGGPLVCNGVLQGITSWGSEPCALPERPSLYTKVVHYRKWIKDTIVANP
How it was run: (§1)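 Purified PSA with substrate at 1:100 enzyme/substrate molar ratio, 37 °C, Tris/HCl pH 8.0 with 10 mM CaCl2 and 0.1% Tween-20. Substrate stocks 10 mM in DMSO. Aliquots taken at intervals, quenched with 20% acetonitrile, frozen, then analysed by HPLC for substrate loss. Cleavage site after Gln confirmed by LC/MS.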

[2] = Half life in Tris buffer pH 8 at 100 uM by HPLC analysis; type: ADME
How it was run: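 Conjugate at 100 µM incubated at 37 °C in 50 mM Tris/HCl pH 8.0 with 10 mM CaCl2 and 0.1% Tween-20, without enzyme. Loss of conjugate followed over time by HPLC to give half-life.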

[3] = biological target: T1, Prostate-specific antigen; assay: Prodrug activation assessed as prostate specific antigen (unknown origin)-mediated drug metabolism in Tris/HCl buffer pH 8 at 100 uM measured as half life by HPLC analysis; type: ADME; conditions: pH 8, 100 µM; how it was run: as §1
[4] = Antiproliferative activity against human DU145 cells after 72 hrs by MTT assay; type: functional, cell-based; conditions: DU-145, 72 h
How it was run: (§2)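 LNCaP (PSA-producing) and DU145 (non-PSA) cells grown in RPMI 1640 with 10% FBS; 7500 LNCaP or 500 DU145 cells/well, grown 48 h. Medium then switched to serum-free RPMI with 2% TCM, no phenol red. Conjugates 0.01–100 µM for 72 h; medium alone as negative control. MTT 4 h at 37 °C, read at 570 nm; IC50 interpolated from percent of control growth.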

LNCaP = assay: Antiproliferative activity against human LNCAP cells expressing prostate specific antigen after 72 hrs by MTT assay; type: functional, cell-based; how it was run: as §2
[5] = biological target: T1, Prostate-specific antigen; assay: Prodrug activation assessed as prostate specific antigen (unknown origin)-mediated drug metabolism in Tris/HCl buffer at pH 8 measured after 2 hrs by HPLC analysis; type: ADME; conditions: pH 8, 2 h; how it was run: as §1

Row | SMILES | Drug metabolism [1] | half-life at 100 µM [2] [h] | t1/2 [3] [h] | IC50 [4] [µM] | IC50 (LNCaP) [µM] | Drug metabolism [5]
1 | C[C@H](NC(=O)[C@@H]1C[C@@H](O)CN1C(=O)CCCC(=O)O)C(=O)N[C@@H](CO)C(=O)N[C@H](C(=O)N[C@@H](CCC(N)=O)C(=O)Nc1ccc(COP(N)(=O)N(CCCl)CCCl)c(F)c1)C1CCCCC1 (some centres undefined) (Glutaryl-[Hyp]AS[Chg]Q-X5) | tde | 105 | 0.93 | > 100 | 5.3 | 
2 | C[C@H](NC(=O)[C@@H]1C[C@@H](O)CN1C(=O)CCCC(=O)O)C(=O)N[C@@H](CO)C(=O)N[C@H](C(=O)N[C@@H](CCC(N)=O)C(=O)Nc1c(F)c(F)c(COP(N)(=O)N(CCCl)CCCl)c(F)c1F)C1CCCCC1 (some centres undefined) (Glutaryl-[Hyp]AS[Chg]Q-X1) | tde | 178 | 1.1 | > 100 | > 100 | 
3 | C[C@H](NC(=O)[C@@H]1C[C@@H](O)CN1C(=O)CCCC(=O)O)C(=O)N[C@@H](CO)C(=O)N[C@H](C(=O)N[C@@H](CCC(N)=O)C(=O)Nc1ccc(COP(N)(=O)N(CCCl)CCCl)cc1)C1CCCCC1 (some centres undefined) (Glutaryl-[Hyp]AS[Chg]Q-X4) | tde | 46 | 2.1 | 35 | 11 | 
4 | COc1cccc2c1C(=O)c1c(O)c3c(c(O)c1C2=O)C[C@](O)(C(=O)CO)C[C@H]3O[C@@H]1C[C@@H](NC(=O)[C@@H](CC(C)C)NC(=O)[C@@H](CO)NC(=O)[C@@H](CCC(N)=O)NC(=O)[C@H](NC(=O)[C@@H](CO)NC(=O)[C@@H](C)NC(=O)[C@@H]2C[C@@H](O)CN2C(=O)CCCC(=O)O)C2CCCCC2)[C@@H](O)[C@@H](C)O1 (stereo in doubt) |  |  | 0.6 | > 100 | 1.1 | metabolite_detected
5 | C[C@H](NC(=O)[C@@H]1C[C@@H](O)CN1C(=O)CCCC(=O)O)C(=O)N[C@@H](CO)C(=O)N[C@H](C(=O)N[C@@H](CCC(N)=O)C(=O)Nc1ccc(COP(N)(=O)N(CCCl)CCCl)cc1F)C1CCCCC1 (some centres undefined) (Glutaryl-[Hyp]AS[Chg]Q-X2) | tde | 465 | 0.65 | > 100 | 29 | 
6 | C[C@H](NC(=O)[C@@H]1C[C@@H](O)CN1C(=O)CCCC(=O)O)C(=O)N[C@@H](CO)C(=O)N[C@H](C(=O)N[C@@H](CCC(N)=O)C(=O)Nc1cc(F)c(COP(N)(=O)N(CCCl)CCCl)c(F)c1)C1CCCCC1 (some centres undefined) (Glutaryl-[Hyp]AS[Chg]Q-X3) | tde | 131 | 1.7 | > 100 | 20 | 

From ChEMBL document CHEMBL3797115, “Design and synthesis of peptide conjugates of phosphoramide mustard as prodrugs activated by prostate-specific antigen” (Bioorg Med Chem, 2016)
